Assay results: ChEMBL document CHEMBL3603808, “Discovery and structure of a new inhibitor scaffold of the autophagy initiating kinase ULK1” (Bioorg Med Chem, 2015)
Active and inactive are the calls of the source. The rule behind the calls is not given here.

What was measured:
[1] = target: Mitogen-activated protein kinase kinase kinase 11 (Homo sapiens) (UniProt Q16584); assay: Inhibition of MLK3 (unknown origin) at 2 uM by radioactive filter-binding assay
Summary of the method: (§1)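 Panel profiling of one compound against 50 kinases, carried out in duplicate at the International Centre for Protein Kinase Profiling. Radioactive filter-binding format.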

[2] = target: Vascular endothelial growth factor receptor (Homo sapiens) (UniProt P17948+P35916+P35968); assay: Inhibition of VEGFR (unknown origin) at 2 uM by radioactive filter-binding assay; format: protein assay; summary of the method: as §1
HeLa = assay: Inhibition of autophagy in human HeLa cells assessed as induction of LC3-I protein accumulation at 4 uM incubated for 24 hrs by immunoblotting method; format: functional, cell-based
Summary of the method: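 HeLa cells were grown in DMEM with 10% FBS to about 50% confluency, then given 4 µM compound or DMSO for 24 h. Cold-PBS wash, lysis in TBS pH 7.6 with 1% Triton-X, 0.2% SDS and protease/phosphatase inhibitors. Lysates were protein-normalized and immunoblotted for LC3-I/LC3-II, with actin as loading control.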

[3] = target: Tyrosine-protein kinase SYK (Homo sapiens) (UniProt P43405); assay: Inhibition of SYK (unknown origin) at 2 uM by radioactive filter-binding assay; summary of the method: as §1
[4] = target: T1, Serine/threonine-protein kinase ULK1 (Homo sapiens, UniProt O75385); assay: Inhibition of SUMO-tagged ULK1 (unknown origin) kinase domain expressed in KRX cells using [32P]-gamma-ATP and myelin basic protein substrate incubated for 7 mins; format: cell-based
T1 sequence (O75385 whole entry): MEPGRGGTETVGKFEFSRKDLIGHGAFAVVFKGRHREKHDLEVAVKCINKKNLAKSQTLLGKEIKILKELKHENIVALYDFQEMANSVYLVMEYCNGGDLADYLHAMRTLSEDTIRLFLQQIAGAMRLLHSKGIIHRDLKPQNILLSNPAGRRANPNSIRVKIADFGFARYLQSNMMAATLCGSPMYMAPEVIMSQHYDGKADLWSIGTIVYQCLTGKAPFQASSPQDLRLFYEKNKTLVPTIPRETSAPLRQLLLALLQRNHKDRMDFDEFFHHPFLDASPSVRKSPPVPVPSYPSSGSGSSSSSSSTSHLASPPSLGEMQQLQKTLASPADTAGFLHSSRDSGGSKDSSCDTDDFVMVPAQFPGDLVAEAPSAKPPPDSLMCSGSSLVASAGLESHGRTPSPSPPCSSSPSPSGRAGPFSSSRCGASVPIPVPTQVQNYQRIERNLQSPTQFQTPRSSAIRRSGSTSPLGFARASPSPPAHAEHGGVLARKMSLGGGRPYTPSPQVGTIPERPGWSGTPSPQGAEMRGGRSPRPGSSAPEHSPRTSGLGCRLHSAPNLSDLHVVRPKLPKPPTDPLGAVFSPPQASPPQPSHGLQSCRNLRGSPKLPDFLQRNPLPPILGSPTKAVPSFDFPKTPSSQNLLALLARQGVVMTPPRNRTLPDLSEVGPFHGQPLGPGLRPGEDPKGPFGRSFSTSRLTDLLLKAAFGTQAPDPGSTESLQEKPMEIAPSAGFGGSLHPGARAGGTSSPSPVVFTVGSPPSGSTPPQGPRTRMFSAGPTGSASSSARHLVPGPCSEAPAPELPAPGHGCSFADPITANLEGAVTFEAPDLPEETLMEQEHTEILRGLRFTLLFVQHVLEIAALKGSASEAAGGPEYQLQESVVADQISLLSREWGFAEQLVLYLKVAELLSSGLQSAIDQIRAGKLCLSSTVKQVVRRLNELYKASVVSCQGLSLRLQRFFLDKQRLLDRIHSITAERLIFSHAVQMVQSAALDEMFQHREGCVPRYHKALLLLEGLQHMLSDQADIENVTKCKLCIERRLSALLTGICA
Summary of the method: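 Enzyme at 5 nM with 50 µM cold ATP, 0.05 µCi/µl 32P-γ-ATP and 20 µM myelin basic protein as substrate. Reactions were spotted onto nitrocellulose, washed three times in 1% phosphoric acid, dried and imaged by phosphorimager. IC50 from curve fitting; duplicate.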

[5] = target: Serine/threonine-protein kinase PAK 4 (Homo sapiens) (UniProt O96013); assay: Inhibition of PAK4 (unknown origin) at 2 uM by radioactive filter-binding assay; summary of the method: as §1
[6] = target: Ribosomal protein S6 kinase alpha-1 (Homo sapiens) (UniProt Q15418); assay: Inhibition of RSK1 (unknown origin) at 2 uM by radioactive filter-binding assay; summary of the method: as §1
[7] = target: MAP/microtubule affinity-regulating kinase 3 (Homo sapiens) (UniProt P27448); assay: Inhibition of MARK3 (unknown origin) at 2 uM by radioactive filter-binding assay; summary of the method: as §1
[8] = target: Calcium/calmodulin-dependent protein kinase type 1 (Homo sapiens) (UniProt Q14012); assay: Inhibition of CAMK1 (unknown origin) at 250 nM by radioactive filter-binding assay; summary of the method: as §1
[9] = target: Tyrosine-protein kinase BTK (Homo sapiens) (UniProt Q06187); assay: Inhibition of BTK (unknown origin) at 250 nM by radioactive filter-binding assay; summary of the method: as §1
[10] = target: Insulin-like growth factor 1 receptor (Homo sapiens) (UniProt P08069); assay: Inhibition of IGF1R (unknown origin) at 250 nM by radioactive filter-binding assay; summary of the method: as §1
[11] = target: Tyrosine-protein kinase JAK2 (Homo sapiens) (UniProt O60674); assay: Inhibition of JAK2 (unknown origin) at 250 nM by radioactive filter-binding assay; summary of the method: as §1
[12] = target: Casein kinase I isoform delta (Homo sapiens) (UniProt P48730); assay: Inhibition of CK1delta (unknown origin) at 250 nM by radioactive filter-binding assay; summary of the method: as §1
[13] = target: SRSF protein kinase 1 (Homo sapiens) (UniProt Q96SB4); assay: Inhibition of SRPK1 (unknown origin) at 250 nM by radioactive filter-binding assay; summary of the method: as §1
[14] = target: MAP/microtubule affinity-regulating kinase 3 (Homo sapiens) (UniProt P27448); assay: Inhibition of MARK3 (unknown origin) at 250 nM by radioactive filter-binding assay; summary of the method: as §1
[15] = target: Serine/threonine-protein kinase Sgk1 (Homo sapiens) (UniProt O00141); assay: Inhibition of SGK1 (unknown origin) at 250 nM by radioactive filter-binding assay; summary of the method: as §1
[16] = target: AMP-activated protein kinase, AMPK (Homo sapiens) (UniProt P54646+O43741+P54619+Q9UGJ0+Q9Y478+Q13131+Q9UGI9); assay: Inhibition of AMPK (unknown origin) at 250 nM by radioactive filter-binding assay; format: protein-complex assay; summary of the method: as §1
[17] = target: Receptor-interacting serine/threonine-protein kinase 2 (Homo sapiens) (UniProt O43353); assay: Inhibition of RIPK2 (unknown origin) at 250 nM by radioactive filter-binding assay; summary of the method: as §1
[18] = target: Serine/threonine-protein kinase PAK 4 (Homo sapiens) (UniProt O96013); assay: Inhibition of PAK4 (unknown origin) at 250 nM by radioactive filter-binding assay; summary of the method: as §1
[19] = target: Dual specificity tyrosine-phosphorylation-regulated kinase 1A (Homo sapiens) (UniProt Q13627); assay: Inhibition of DYRK1A (unknown origin) at 250 nM by radioactive filter-binding assay; summary of the method: as §1
Homo sapiens = organism: Homo sapiens; assay: Inhibition of Aurora (unknown origin) at 250 nM by radioactive filter-binding assay; summary of the method: as §1
[20] = target: Serine/threonine-protein kinase TBK1 (Homo sapiens) (UniProt Q9UHD2); assay: Inhibition of TBK1 (unknown origin) at 250 nM by radioactive filter-binding assay; summary of the method: as §1

Sequence of MAP/microtubule affinity-regulating kinase 3 (Homo sapiens) (P27448 whole entry, looked up): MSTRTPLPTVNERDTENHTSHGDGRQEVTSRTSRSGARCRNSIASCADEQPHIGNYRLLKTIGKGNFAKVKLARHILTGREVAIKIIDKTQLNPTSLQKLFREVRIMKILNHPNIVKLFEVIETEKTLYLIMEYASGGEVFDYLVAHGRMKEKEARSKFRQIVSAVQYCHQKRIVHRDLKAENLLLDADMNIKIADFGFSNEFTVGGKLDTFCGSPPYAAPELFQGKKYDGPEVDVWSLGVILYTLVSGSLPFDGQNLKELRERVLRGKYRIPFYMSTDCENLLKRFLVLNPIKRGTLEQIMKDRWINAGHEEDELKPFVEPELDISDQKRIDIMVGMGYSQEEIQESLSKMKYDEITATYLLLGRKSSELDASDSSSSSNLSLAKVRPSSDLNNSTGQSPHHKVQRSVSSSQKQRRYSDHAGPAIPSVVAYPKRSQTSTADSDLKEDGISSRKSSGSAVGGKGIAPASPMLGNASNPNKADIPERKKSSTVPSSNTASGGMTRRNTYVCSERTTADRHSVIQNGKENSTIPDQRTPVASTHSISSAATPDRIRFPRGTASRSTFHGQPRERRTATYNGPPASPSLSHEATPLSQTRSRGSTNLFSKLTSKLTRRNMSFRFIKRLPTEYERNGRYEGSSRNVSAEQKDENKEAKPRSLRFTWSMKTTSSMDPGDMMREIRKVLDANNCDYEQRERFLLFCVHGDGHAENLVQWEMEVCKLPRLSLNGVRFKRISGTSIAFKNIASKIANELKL
Sequence of Serine/threonine-protein kinase PAK 4 (Homo sapiens) (O96013 whole entry, looked up): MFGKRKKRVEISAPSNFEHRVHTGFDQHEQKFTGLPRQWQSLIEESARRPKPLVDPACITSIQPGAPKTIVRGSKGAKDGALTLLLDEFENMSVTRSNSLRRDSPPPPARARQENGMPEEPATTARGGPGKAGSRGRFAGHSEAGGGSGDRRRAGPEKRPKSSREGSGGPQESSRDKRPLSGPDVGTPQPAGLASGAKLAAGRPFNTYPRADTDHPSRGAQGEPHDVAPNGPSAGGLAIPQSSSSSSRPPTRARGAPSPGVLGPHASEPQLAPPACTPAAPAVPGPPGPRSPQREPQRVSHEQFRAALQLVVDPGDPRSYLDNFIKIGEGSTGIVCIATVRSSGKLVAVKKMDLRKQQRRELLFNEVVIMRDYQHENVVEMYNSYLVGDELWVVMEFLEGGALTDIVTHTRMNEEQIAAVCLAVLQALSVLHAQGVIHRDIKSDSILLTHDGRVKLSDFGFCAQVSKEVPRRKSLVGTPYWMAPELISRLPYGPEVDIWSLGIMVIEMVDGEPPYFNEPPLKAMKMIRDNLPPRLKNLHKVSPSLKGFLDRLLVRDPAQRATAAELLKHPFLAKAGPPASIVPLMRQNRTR
Sequence of Receptor-interacting serine/threonine-protein kinase 2 (Homo sapiens) (O43353 whole entry): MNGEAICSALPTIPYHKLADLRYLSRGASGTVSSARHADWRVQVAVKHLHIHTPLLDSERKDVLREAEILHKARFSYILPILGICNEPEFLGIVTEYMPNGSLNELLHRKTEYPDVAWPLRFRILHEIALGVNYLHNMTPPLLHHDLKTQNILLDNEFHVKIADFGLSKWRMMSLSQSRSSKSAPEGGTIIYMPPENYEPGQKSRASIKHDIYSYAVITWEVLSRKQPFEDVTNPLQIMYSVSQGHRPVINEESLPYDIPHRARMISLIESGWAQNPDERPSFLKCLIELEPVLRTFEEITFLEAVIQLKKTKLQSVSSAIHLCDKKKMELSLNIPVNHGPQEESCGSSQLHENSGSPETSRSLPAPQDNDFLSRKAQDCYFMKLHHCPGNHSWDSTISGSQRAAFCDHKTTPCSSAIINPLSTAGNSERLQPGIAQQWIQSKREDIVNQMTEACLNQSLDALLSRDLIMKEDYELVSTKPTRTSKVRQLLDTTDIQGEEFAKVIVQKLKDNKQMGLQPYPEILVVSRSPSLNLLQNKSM
Sequence of Calcium/calmodulin-dependent protein kinase type 1 (Homo sapiens) (Q14012 whole entry, looked up): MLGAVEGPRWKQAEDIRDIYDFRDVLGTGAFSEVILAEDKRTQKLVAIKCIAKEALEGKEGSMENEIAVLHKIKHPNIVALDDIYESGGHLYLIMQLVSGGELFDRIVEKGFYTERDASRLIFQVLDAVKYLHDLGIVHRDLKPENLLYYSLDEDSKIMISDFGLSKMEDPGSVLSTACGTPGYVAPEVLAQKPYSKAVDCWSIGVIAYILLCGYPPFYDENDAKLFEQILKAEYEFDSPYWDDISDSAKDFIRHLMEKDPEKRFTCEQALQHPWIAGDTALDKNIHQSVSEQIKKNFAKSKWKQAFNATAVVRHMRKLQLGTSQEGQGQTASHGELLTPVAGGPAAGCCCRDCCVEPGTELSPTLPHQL
Sequence of Serine/threonine-protein kinase Sgk1 (Homo sapiens) (O00141 whole entry): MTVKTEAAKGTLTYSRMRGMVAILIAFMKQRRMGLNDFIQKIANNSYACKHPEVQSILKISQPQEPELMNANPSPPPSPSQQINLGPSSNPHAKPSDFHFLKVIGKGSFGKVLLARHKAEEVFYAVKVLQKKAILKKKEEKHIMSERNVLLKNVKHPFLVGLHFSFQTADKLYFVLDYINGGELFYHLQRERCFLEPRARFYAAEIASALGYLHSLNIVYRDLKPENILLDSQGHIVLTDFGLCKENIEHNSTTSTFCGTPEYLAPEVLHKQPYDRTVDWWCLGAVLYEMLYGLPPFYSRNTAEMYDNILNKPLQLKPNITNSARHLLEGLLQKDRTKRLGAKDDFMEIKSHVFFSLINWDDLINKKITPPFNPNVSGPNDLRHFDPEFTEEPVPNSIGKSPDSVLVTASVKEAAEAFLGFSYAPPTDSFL
Sequence of Tyrosine-protein kinase JAK2 (Homo sapiens) (O60674 whole entry, canonical isoform): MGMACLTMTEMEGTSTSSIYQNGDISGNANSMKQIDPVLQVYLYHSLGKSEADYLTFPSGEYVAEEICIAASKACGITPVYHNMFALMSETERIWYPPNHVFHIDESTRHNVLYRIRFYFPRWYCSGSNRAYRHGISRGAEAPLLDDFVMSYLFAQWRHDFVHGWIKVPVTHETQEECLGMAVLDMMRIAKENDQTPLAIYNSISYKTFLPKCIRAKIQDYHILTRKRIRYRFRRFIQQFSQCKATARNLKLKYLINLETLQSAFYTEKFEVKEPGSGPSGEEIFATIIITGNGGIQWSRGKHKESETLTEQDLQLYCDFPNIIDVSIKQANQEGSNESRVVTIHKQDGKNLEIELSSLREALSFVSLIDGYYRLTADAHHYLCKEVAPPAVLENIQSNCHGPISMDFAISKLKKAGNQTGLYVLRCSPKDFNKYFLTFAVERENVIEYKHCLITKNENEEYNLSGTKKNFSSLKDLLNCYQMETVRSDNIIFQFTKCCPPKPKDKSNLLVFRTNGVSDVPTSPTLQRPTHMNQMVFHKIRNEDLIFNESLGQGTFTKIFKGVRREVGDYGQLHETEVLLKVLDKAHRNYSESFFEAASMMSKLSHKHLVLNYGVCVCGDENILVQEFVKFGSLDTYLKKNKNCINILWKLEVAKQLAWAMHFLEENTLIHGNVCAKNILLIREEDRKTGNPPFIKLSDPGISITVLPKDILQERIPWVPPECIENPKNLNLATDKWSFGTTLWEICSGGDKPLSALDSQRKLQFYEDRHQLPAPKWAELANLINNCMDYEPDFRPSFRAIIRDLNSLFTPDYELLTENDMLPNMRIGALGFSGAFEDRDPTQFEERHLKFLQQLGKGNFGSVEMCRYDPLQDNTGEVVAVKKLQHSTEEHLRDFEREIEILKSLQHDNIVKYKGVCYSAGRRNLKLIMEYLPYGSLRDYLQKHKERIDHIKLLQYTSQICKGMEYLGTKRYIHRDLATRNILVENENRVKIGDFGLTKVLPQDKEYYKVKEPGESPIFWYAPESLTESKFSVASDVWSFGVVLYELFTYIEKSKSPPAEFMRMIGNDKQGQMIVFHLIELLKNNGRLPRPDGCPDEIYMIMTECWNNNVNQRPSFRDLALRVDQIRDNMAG
Sequence of SRSF protein kinase 1 (Homo sapiens) (Q96SB4 whole entry): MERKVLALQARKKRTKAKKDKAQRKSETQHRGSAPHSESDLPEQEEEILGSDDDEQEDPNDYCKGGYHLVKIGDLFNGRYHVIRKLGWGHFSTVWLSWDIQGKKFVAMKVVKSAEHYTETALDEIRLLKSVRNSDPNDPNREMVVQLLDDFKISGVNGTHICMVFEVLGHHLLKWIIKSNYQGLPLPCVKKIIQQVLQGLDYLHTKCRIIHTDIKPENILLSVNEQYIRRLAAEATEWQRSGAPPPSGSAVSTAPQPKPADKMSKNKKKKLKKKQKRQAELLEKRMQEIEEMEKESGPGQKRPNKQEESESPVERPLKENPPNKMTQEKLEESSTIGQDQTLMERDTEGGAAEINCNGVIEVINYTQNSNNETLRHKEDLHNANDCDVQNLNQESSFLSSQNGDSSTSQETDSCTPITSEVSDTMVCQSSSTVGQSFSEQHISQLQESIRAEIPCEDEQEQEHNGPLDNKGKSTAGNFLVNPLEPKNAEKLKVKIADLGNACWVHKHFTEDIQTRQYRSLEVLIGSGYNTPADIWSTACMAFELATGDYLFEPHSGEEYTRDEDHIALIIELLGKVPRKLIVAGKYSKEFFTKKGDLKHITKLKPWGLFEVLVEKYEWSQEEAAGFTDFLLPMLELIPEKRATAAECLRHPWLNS
Sequence of Casein kinase I isoform delta (Homo sapiens) (P48730 whole entry, looked up, canonical isoform): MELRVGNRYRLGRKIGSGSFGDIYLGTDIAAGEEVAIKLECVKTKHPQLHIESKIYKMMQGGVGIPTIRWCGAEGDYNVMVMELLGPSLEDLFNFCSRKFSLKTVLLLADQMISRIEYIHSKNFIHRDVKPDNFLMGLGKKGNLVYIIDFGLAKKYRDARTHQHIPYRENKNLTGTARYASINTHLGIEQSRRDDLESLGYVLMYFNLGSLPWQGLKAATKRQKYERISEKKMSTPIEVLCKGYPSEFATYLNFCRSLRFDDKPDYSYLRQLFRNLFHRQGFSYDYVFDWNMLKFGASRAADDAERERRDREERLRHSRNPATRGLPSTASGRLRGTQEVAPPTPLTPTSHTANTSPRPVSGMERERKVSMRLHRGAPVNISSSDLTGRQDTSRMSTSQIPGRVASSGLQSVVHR

`NCCCNc1nc(Nc2cccc(NC(=O)N3CCCC3)c2)ncc1I` was tested, and the inhibition [1] was greater than 80%, the inhibition [2] was greater than 80% and the Activity (HeLa) was “Active”. It also gave an inhibition [3] greater than 80%, an IC50 [4] of 0.12 µM and an inhibition [5] greater than 80%. The inhibition [6] was greater than 80% and the inhibition [7] was greater than 80%.
`c1ccc2c(Nc3cc(C4CCC4)[nH]n3)nc(Nc3ccc4[nH]cnc4c3)nc2c1` gave an inhibition [8] greater than 80%, an inhibition [9] greater than 80% and an inhibition [10] greater than 80%. The inhibition [11] was greater than 80%, the inhibition [12] was greater than 80% and the inhibition [13] was greater than 80%. For the same molecule, the inhibition [14] was greater than 80%, the inhibition [15] was greater than 80% and the inhibition [16] was greater than 80%. The inhibition [17] was greater than 80%, the inhibition [18] was greater than 80% and the inhibition [19] was greater than 80%. It also gave an inhibition (Homo sapiens) greater than 80% and an inhibition [20] greater than 80%.
